Data published in ChEMBL document CHEMBL1145962, “Structure-based de novo design, synthesis, and biological evaluation of non-azole inhibitors specific for lanosterol 14alpha-demethylase of fungi” (2003).
Values after ≈ are worked out from the molar mass of the structure shown.

Key:
Format in all cases: functional
Sporothrix schenckii = experiment: In vitro antifungal activity against Sporothrix schenck ii
Method in brief: (§1)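 Filamentous fungi were tested by NCCLS microdilution in RPMI 1640 buffered with 0.165 M MOPS. DMSO-dissolved compounds were serially diluted in medium. MIC was read at 7 days as the lowest concentration with turbidity at ≤80% inhibition versus the drug-free control.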

Candida albicans = experiment: In vitro antifungal activity against Candida albicans
Method in brief: (§2)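 NCCLS broth serial dilution in 96-well plates with RPMI 1640 buffered with 0.165 M MOPS. Compounds were dissolved in DMSO and diluted in medium. Yeasts were incubated at 35 °C and read at 24 h. MIC is the lowest concentration giving turbidity at ≤80% inhibition versus the growth control.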

Cryptococcus neoformans = experiment: In vitro antifungal activity against Cryptococcus neoformans
Method in brief: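 Microdilution MIC per NCCLS in MOPS (0.165 M)-buffered RPMI 1640. DMSO solutions were serially diluted in growth medium. Incubated at 35 °C as a yeast, with growth read at 72 h.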

Microsporum canis = experiment: In vitro antifungal activity against Microsporum canis
Method in brief: (§3)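 Dermatophytes tested by NCCLS serial dilution in 96-well plates, in RPMI 1640 with 0.165 M MOPS. Compounds were prepared in DMSO and diluted in medium. Incubation was at 28 °C with reading at 7 days. MIC is the lowest concentration giving turbidity at ≤80% inhibition of control growth.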

Trichophyton rubrum = experiment: In vitro antifungal activity against Trichophyton rubrum; method in brief: as §3
Aspergillus fumigatus = experiment: In vitro antifungal activity against Aspergillus fumigatus; method in brief: as §1
Fonsecaea pedrosoi = experiment: In vitro antifungal activity against Fonsecaea pedrosoi; method in brief: as §1
Candida parapsilosis = experiment: In vitro antifungal activity against Candida parapsilosis; conditions: Lodderomyces parapsilosis; method in brief: as §2

Row | SMILES | MIC (Sporothrix schenckii) [µg/mL] | MIC (Candida albicans) [µg/mL] | MIC (Cryptococcus neoformans) [µg/mL] | MIC (Microsporum canis) [µg/mL] | MIC (Trichophyton rubrum) [µg/mL] | MIC (Aspergillus fumigatus) [µg/mL] | MIC (Fonsecaea pedrosoi) [µg/mL] | MIC (Candida parapsilosis) [µg/mL]
1 | CC(C)CC1(C)CC(=O)c2ccc(O)cc2O1 (stereo not drawn) | 320 (≈ 1370 µM) | > 320 | 320 (≈ 1370 µM) | 40 (≈ 171 µM) | 160 (≈ 683 µM) | 160 (≈ 683 µM) | 160 (≈ 683 µM) | 320 (≈ 1370 µM)
2 | CCCCCCCC1(C)C/C(=N/O)c2ccc(O)cc2O1 (stereo not drawn) | 10 (≈ 34.3 µM) | 40 (≈ 137 µM) | 20 (≈ 68.6 µM) | 0.625 (≈ 2.14 µM) | 2.5 (≈ 8.58 µM) | 10 (≈ 34.3 µM) | 40 (≈ 137 µM) | 20 (≈ 68.6 µM)
3 | COc1ccc2c(c1)OC(C)(CCC=C(C)C)C=C2 (stereo not drawn) | 320 (≈ 1240 µM) | > 320 | > 320 | 80 (≈ 310 µM) | 40 (≈ 155 µM) | > 320 | > 320 | > 320
4 | COc1ccc2c(c1)OC(C)(CCC=C(C)C)CC2O (stereo not drawn) | 320 (≈ 1160 µM) | > 320 | 160 (≈ 579 µM) | 160 (≈ 579 µM) | 160 (≈ 579 µM) | 160 (≈ 579 µM) | 320 (≈ 1160 µM) | 160 (≈ 579 µM)
5 | CCCCCC1(C)CC(=O)c2ccc(OC)cc2O1 (stereo not drawn) | > 320 | > 320 | > 320 | 80 (≈ 305 µM) | > 320 | 160 (≈ 610 µM) | > 320 | > 320
6 | CC(C)=CCCC1(C)CC(=O)c2ccc(O)cc2O1 (stereo not drawn) | 160 (≈ 615 µM) | 160 (≈ 615 µM) | 160 (≈ 615 µM) | 40 (≈ 154 µM) | 80 (≈ 307 µM) | 80 (≈ 307 µM) | 160 (≈ 615 µM) | 80 (≈ 307 µM)
7 | CC(C)=CCCC1(C)CC(O)c2ccc(O)cc2O1 (stereo not drawn) | 80 (≈ 305 µM) | 80 (≈ 305 µM) | 160 (≈ 610 µM) | 10 (≈ 38.1 µM) | 80 (≈ 305 µM) | 160 (≈ 610 µM) | 160 (≈ 610 µM) | 80 (≈ 305 µM)
8 | CCCCCCCCCC1(C)CC(=O)c2ccc(O)cc2O1 (stereo not drawn) | > 320 | > 320 | > 320 | 80 (≈ 263 µM) | > 320 | 80 (≈ 263 µM) | > 320 | > 320
9 | CCCCCCCC1(C)CC(=O)c2ccc(O)cc2O1 (stereo not drawn) | 40 (≈ 145 µM) | 160 (≈ 579 µM) | 80 (≈ 289 µM) | 80 (≈ 289 µM) | 40 (≈ 145 µM) | 160 (≈ 579 µM) | 80 (≈ 289 µM) | 160 (≈ 579 µM)
10 | CCCCCC1(C)C=Cc2ccc(OC)cc2O1 (stereo not drawn) | > 320 | > 320 | 320 (≈ 1300 µM) | 320 (≈ 1300 µM) | > 320 | > 320 | > 320 | > 320
11 | CCCCCCCC1(C)CC(O)c2ccc(OC)cc2O1 (stereo not drawn) | 40 (≈ 137 µM) | 320 (≈ 1090 µM) | 80 (≈ 274 µM) | 80 (≈ 274 µM) | 80 (≈ 274 µM) | 80 (≈ 274 µM) | 160 (≈ 547 µM) | 160 (≈ 547 µM)
12 | CC(C)=CCCC1(C)C/C(=N/O)c2ccc(O)cc2O1 (stereo not drawn) | 40 (≈ 145 µM) | 80 (≈ 291 µM) | 40 (≈ 145 µM) | 2.5 (≈ 9.08 µM) | 5 (≈ 18.2 µM) | 40 (≈ 145 µM) | 20 (≈ 72.6 µM) | 40 (≈ 145 µM)
13 | CCCCCCCC1(C)C=Cc2ccc(OC)cc2O1 (stereo not drawn) | > 320 | > 320 | > 320 | 320 (≈ 1170 µM) | > 320 | > 320 | > 320 | > 320
14 | CCCCCCCC1(C)CC(=O)c2ccc(OC)cc2O1 (stereo not drawn) | 40 (≈ 138 µM) | > 320 | > 320 | 40 (≈ 138 µM) | 320 (≈ 1100 µM) | > 320 | > 320 | 320 (≈ 1100 µM)
15 | CCCCCC1(C)CC(=O)c2ccc(O)cc2O1 (stereo not drawn) | 80 (≈ 322 µM) | 320 (≈ 1290 µM) | 160 (≈ 644 µM) | 40 (≈ 161 µM) | 20 (≈ 80.5 µM) | 160 (≈ 644 µM) | 80 (≈ 322 µM) | 160 (≈ 644 µM)
16 | CCCCCC1(C)CC(O)c2ccc(OC)cc2O1 (stereo not drawn) | > 320 | 320 (≈ 1210 µM) | 160 (≈ 605 µM) | 20 (≈ 75.7 µM) | 20 (≈ 75.7 µM) | 80 (≈ 303 µM) | > 320 | 160 (≈ 605 µM)
17 | CCCCCC1(C)C/C(=N/O)c2ccc(O)cc2O1 (stereo not drawn) | 40 (≈ 152 µM) | 160 (≈ 608 µM) | 40 (≈ 152 µM) | 5 (≈ 19 µM) | 5 (≈ 19 µM) | 80 (≈ 304 µM) | 40 (≈ 152 µM) | 40 (≈ 152 µM)
18 | COc1ccc2c(c1)OC(C)(CCC=C(C)C)CC2=O (stereo not drawn) | 320 (≈ 1170 µM) | > 320 | > 320 | 80 (≈ 292 µM) | > 320 | 160 (≈ 583 µM) | > 320 | > 320
19 | OC(Cn1cncn1)(Cn1cncn1)c1ccc(F)cc1F [FLUCONAZOLE] | 0.25 (≈ 0.816 µM) | 4 (≈ 13.1 µM) | 32 (≈ 104 µM) | 0.5 (≈ 1.63 µM) | 0.5 (≈ 1.63 µM) | 16 (≈ 52.2 µM) | 64 (≈ 209 µM) | 8 (≈ 26.1 µM)
20 | CCCCCC1(C)CC(O)c2ccc(O)cc2O1 (stereo not drawn) | 20 (≈ 79.9 µM) | 160 (≈ 639 µM) | 80 (≈ 320 µM) | 10 (≈ 39.9 µM) | 20 (≈ 79.9 µM) | 80 (≈ 320 µM) | 40 (≈ 160 µM) | 40 (≈ 160 µM)
21 | CCCCCCCC1(C)CC(O)c2ccc(O)cc2O1 (stereo not drawn) | 40 (≈ 144 µM) | 40 (≈ 144 µM) | 40 (≈ 144 µM) | 2.5 (≈ 8.98 µM) | 20 (≈ 71.8 µM) | 80 (≈ 287 µM) | 80 (≈ 287 µM) | 20 (≈ 71.8 µM)
